Columns and labels:
[1] = tested on: DLD-1; assay: Concentration required to inhibit 50% of farnesylation of H-Ras in DLD-1 cells; format: functional, cell-based; conditions: Homo sapiens
[2] = target: Protein farnesyltransferase (Bos taurus, UniProt P29702+P49355); assay: Inhibit of purified bovine Farnesyl protein transferase.; format: protein-complex assay
Method in brief: (§1)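 Isolated-enzyme inhibition assays (FPTase, and GGPTase I for the GGPTase lines) were run by a previously published method, with n=2 determinations per compound. The read-out is the IC50 in nM.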

[3] = Concentration required to inhibit 50% of GGPTase enzyme activity; method in brief: as §1

SMILES | IC50 [1] [nM] | IC50 [2] [nM] | IC50 [3] [nM]
N#Cc1ccc(Cn2cncc2CN(c2ccc(N3CCN(C(=O)c4ccc(Cl)s4)CC3)cc2)S(=O)(=O)c2ccccc2)cc1 | 200 |  | 
O=C(c1ccc(Cl)s1)N1CCN(c2ccc(N(Cc3cnc[nH]3)S(=O)(=O)c3ccccc3)cc2)CC1 |  | 600 | 
O=S(=O)(c1ccccc1)N(Cc1c[nH]cn1)c1ccc(N2CCN(C(=S)Nc3ccccc3)CC2)cc1 |  | 600 | > 1000
N#Cc1ccc(Cn2cncc2CN(C(=O)c2ccccc2)c2ccc(N3CCN(C(=O)c4ccc(Cl)s4)CC3)cc2)cc1 | 3 |  | > 1000
O=C(NC1CCCCC1)N1CCN(c2ccc(N(Cc3cnc[nH]3)S(=O)(=O)c3ccccc3)cc2)CC1 |  | 1000 | 
O=S(=O)(c1ccccc1)N(Cc1c[nH]cn1)c1ccc(N2CCN(C(=S)NCCc3ccccc3)CC2)cc1 |  | 100 | > 1000
CC(C)C/N=C(\S)N1CCN(c2ccc(N(Cc3c[nH]cn3)S(=O)(=O)c3ccccc3)cc2)CC1 | 800 |  | > 1000
O=C(NCc1ccccc1)N1CCN(c2ccc(N(Cc3cnc[nH]3)S(=O)(=O)c3ccccc3)cc2)CC1 |  | 600 | 
N#Cc1ccc(Cn2cncc2CN(C(=O)c2ccccc2F)c2ccc(N3CCN(C(=O)c4ccc(Cl)s4)CC3)cc2)cc1 | 20 |  | 
N#Cc1ccc(Cn2cncc2CN(C(=O)c2cccc(F)c2)c2ccc(N3CCN(C(=O)c4ccc(Cl)s4)CC3)cc2)cc1 | 6 |  | > 1000
N#Cc1ccc(Cn2cncc2CNc2ccc(N3CCN(C(=O)c4ccc(Cl)s4)CC3)cc2)cc1 |  | 70 | 
N#Cc1ccc(Cn2cncc2CN(Cc2ccc(F)cc2)c2ccc(N3CCN(C(=O)c4ccc(Cl)s4)CC3)cc2)cc1 |  | 70 | 
O=C(Nc1ccccc1)N1CCN(c2ccc(N(Cc3cnc[nH]3)S(=O)(=O)c3ccccc3)cc2)CC1 |  | 1000 | 

Now from value to molecule:

IC50 [1] [nM] | IC50 [2] [nM] | IC50 [3] [nM] | SMILES
 | 20 |  | N#Cc1ccc(Cn2cncc2CN(Cc2cccc(F)c2)c2ccc(N3CCN(C(=O)c4ccc(Cl)s4)CC3)cc2)cc1
7 | 2 | 700 | COc1cccc(C(=O)N(Cc2cncn2Cc2ccc(C#N)cc2)c2ccc(N3CCN(C(=O)c4ccc(Cl)s4)CC3)cc2)c1
> 10000 | 2 |  | COc1ccccc1C(=O)N(Cc1cncn1Cc1ccc(C#N)cc1)c1ccc(N2CCN(C(=O)c3ccc(Cl)s3)CC2)cc1
 | 60 | > 1000 | O=S(=O)(c1ccccc1)N(Cc1c[nH]cn1)c1ccc(N2CCN(C(=S)NCc3ccccc3)CC2)cc1
80 | 2 |  | COc1ccc(C(=O)N(Cc2cncn2Cc2ccc(C#N)cc2)c2ccc(N3CCN(C(=O)c4ccc(Cl)s4)CC3)cc2)cc1
2 | 2 | > 1000 | N#Cc1ccc(Cn2cncc2CN(C(=O)c2cccc(Cl)c2)c2ccc(N3CCN(C(=O)c4ccc(Cl)s4)CC3)cc2)cc1
 | 30 | > 1000 | O=S(=O)(c1ccccc1)N(Cc1c[nH]cn1)c1ccc(N2CCN(C(=S)NCC3CCCCC3)CC2)cc1
1000 | 20 | > 1000 | O=S(=O)(c1ccccc1)N(Cc1c[nH]cn1)c1ccc(N2CCN(C(=S)NC3CCCCC3)CC2)cc1

Source: ChEMBL document CHEMBL1136706, “Synthesis and evaluation of a novel series of farnesyl protein transferase inhibitors as non-peptidic CAAX tetrapeptide analogues” (Bioorg Med Chem Lett, 2003)
